A short description of series [1]: Biocompatibility in AIA rats: blood cell counts and body weight. Type of series: in vivo, SD rats. Particulars: compared to the normal group, n = 7.
Series [2] relates to adjuvant-induced arthritis (AIA) rat model. Put plainly: In vivo therapeutic efficacy in adjuvant-induced arthritis. On the set-up: species or system SD rats. Particulars: AIA rats, i.v. 0.75 mg/kg peptide every day for one week, n = 7, vs PBS. In outline:
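Adjuvant arthritis was induced in male SD rats by s.c. CFA into the paws on Day 1 and was largely established by Day 10. Groups of n = 7, plus healthy controls, received daily i.v. PBS, free peptide or nanoparticles (0.75 mg/kg peptide) for one week. Body weight, paw thickness and joint score were recorded daily. Each paw was graded 0–4 for erythema/swelling, giving a maximum of 16 per rat. Values are mean ± SD; groups were compared by Student's t-test.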

Series [3] has as its system Th17 (CD4+IL-17+) and Treg (CD4+Foxp3+) cells. In words: Flow cytometry of Th17 and Treg cells in draining lymph nodes of AIA rats. Type of series: in vivo, SD rats. The following applies: Day 24, n = 7. In outline: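 Arthritis induced in SD rats on Day 1 by subcutaneous paw injection of 50 µl CFA (10 mg/ml Mycobacterium tuberculosis). Groups (n = 7) given i.v. PBS, free peptide or peptide-loaded nanoparticles (0.75 mg/kg peptide) daily for one week; healthy rats as normal control. On Day 24, popliteal draining lymph nodes sieved (300-mesh) to single cells; CD4+IL-17+ and CD4+Foxp3+ subsets by flow cytometry; mean ± SD.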
A general note: Flow cytometry measures light scatter and fluorescence of single cells or particles in a stream.

The next series deals with ankle joints of AIA rats. In words: Joint histology. Type of series: in vivo, SD rats. The following applies: i.v. 0.75 mg/kg peptide every day for one week. In outline: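 CFA-induced arthritic SD rats received daily i.v. PBS, free peptide or nanoparticles (0.75 mg/kg peptide) for one week; healthy rats served as controls. Rats were sacrificed after 14 d. Ankle joints were fixed in 4% paraformaldehyde for 3 d, decalcified in 15% EDTA-2Na and sectioned. Sections were stained with HE, or immunostained with IL-17A and MPO antibodies plus secondary antibodies. n = 7.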

The subject of series [4] is TNF-α, IL-1β, IL-6, IL-17A in joint homogenates. In words: Inflammatory cytokines in joint homogenates of AIA rats. It is filed as in vivo, SD rats. The following applies: ELISA, i.v. 0.75 mg/kg peptide every day for one week, n = 7. In outline: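 SD rats made arthritic on Day 1 by 50 µl CFA (10 mg/ml M. tuberculosis) injected s.c. into paws. Arthritic rats (n = 7/group) then dosed i.v. daily for one week with PBS, free peptide or nanoparticle formulation at 0.75 mg/kg peptide; untreated healthy rats as reference. After 14 d, joint tissues cut up and homogenised; TNF-α, IL-1β, IL-6, IL-17A quantified by ELISA; mean ± SD.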
In general terms: In an ELISA, binding on a coated surface is turned into a signal by an enzyme label.

Data on 1 sequence can be found in paper PMC8520054 (Asian Journal of Pharmaceutical Sciences, 2021).

For AMVSEFLKQAWFIENEEQEYVQTVK [Ac2–26], in series [1], the “count of platelets (PLT)” value is recorded as “no significant difference” and the “count of white blood cells (WBC)” value is on record as “no significant difference”. For the same sequence, the paw thickness entry in series [2] is reported as “limited reduction of the paw thickness”. For the same sequence, the “proportion of Treg cells in draining lymph nodes” value in series [3] was “unable to increase the proportion of Treg”. Further, in the series on ankle joints of AIA rats, the “expression of IL-17A in joint tissues (immunohistochemistry)” value is given as “clearly visible” and the “expression of MPO in joint tissues (immunohistochemistry)” value was “slightly attenuate the expression of MPO”. For the same sequence, the “pathological condition of ankle joints (HE staining)” value with ankle joints of AIA rats (n = 7) was “extensive inflammation infiltration, tissue damage and cartilage destruction”. Besides, in series [4], the “expression of IL-1β in joint homogenates” value is listed as “unable to effectively decrease the inflammatory level”, the “expression of IL-6 in joint homogenates” value was “unable to effectively decrease the inflammatory level”, the “expression of IL-17A in joint homogenates” value is “unable to effectively decrease the inflammatory level” and the “expression of TNF-α in joint homogenates” value was “unable to effectively decrease the inflammatory level”.
